In brackets after ≈: the same amount, converted by molar mass.
System: Mycobacterium tuberculosis
Assay: Antimycobacterial activity against Mycobacterium tuberculosis 331/88 after 14 days by micromethod
Type: functional
Conditions: 331/88, 336 h
Procedure, shortened: (§1)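 Inocula: M. tuberculosis My 331/88 at 10^-3 dilution, M. avium My 330/88 at 10^-5, M. kansasii My 235/80 and clinical isolate 6509/96 at 10^-4. Compounds added in DMSO at 1000 down to 0.5 (twofold series). Read at 14 and 21 days, plus 7 days for M. kansasii. MIC taken as lowest concentration inhibiting growth.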

| Structure (SMILES) | MIC |
| --- | --- |
| COc1ccc(Cl)cc1C(=O)Nc1cc(Cl)c(Cl)cc1O | 125 µM (≈ 43.3 µg/mL) |
| COc1ccc(Cl)cc1C(=O)Nc1cc(C(F)(F)F)ccc1O | 250 µM (≈ 86.4 µg/mL) |
| COc1cc(Cl)ccc1C(=S)Nc1cc(Cl)c(Cl)cc1O | 32 µM (≈ 11.6 µg/mL) |
| COc1ccc(Cl)cc1C(=O)Nc1ccc(Br)cc1O | 4 µM (≈ 1.43 µg/mL) |
| COc1cc(Cl)ccc1C(=O)Nc1ccc(Cl)cc1O | 8 µM (≈ 2.5 µg/mL) |
| COc1ccc(Cl)cc1C(=O)Nc1cc(Br)ccc1O | 8 µM (≈ 2.85 µg/mL) |

System: Mycobacterium tuberculosis
Assay: Antimycobacterial activity against Mycobacterium tuberculosis 331/88 after 21 days by micromethod
Type: functional
Conditions: 331/88, 504 h
Procedure, shortened: as §1

| Structure (SMILES) | MIC |
| --- | --- |
| COc1ccc(Cl)cc1C(=O)Nc1cc(Cl)c(Cl)cc1O | 125 µM (≈ 43.3 µg/mL) |
| COc1ccc(Cl)cc1C(=O)Nc1cc(C(F)(F)F)ccc1O | 250 µM (≈ 86.4 µg/mL) |
| COc1cc(Cl)ccc1C(=S)Nc1cc(Cl)c(Cl)cc1O | 32 µM (≈ 11.6 µg/mL) |
| COc1ccc(Cl)cc1C(=O)Nc1ccc(Br)cc1O | 8 µM (≈ 2.85 µg/mL) |
| COc1cc(Cl)ccc1C(=O)Nc1ccc(Cl)cc1O | 8 µM (≈ 2.5 µg/mL) |
| COc1ccc(Cl)cc1C(=O)Nc1cc(Br)ccc1O | 8 µM (≈ 2.85 µg/mL) |

System: Mycobacterium avium
Assay: Antimycobacterial activity against isoniazid resistance Mycobacterium avium 330/88 after 14 days by micromethod
Type: functional
Conditions: 330/88, 336 h
Procedure, shortened: as §1

| Structure (SMILES) | MIC |
| --- | --- |
| COc1ccc(Cl)cc1C(=O)Nc1cc(Cl)c(Cl)cc1O | 125 µM (≈ 43.3 µg/mL) |
| COc1ccc(Cl)cc1C(=O)Nc1cc(C(F)(F)F)ccc1O | 62.5 µM (≈ 21.6 µg/mL) |
| COc1cc(Cl)ccc1C(=S)Nc1cc(Cl)c(Cl)cc1O | 62.5 µM (≈ 22.7 µg/mL) |
| COc1ccc(Cl)cc1C(=O)Nc1ccc(Br)cc1O | 500 µM (≈ 178 µg/mL) |
| COc1cc(Cl)ccc1C(=O)Nc1ccc(Cl)cc1O | 62.5 µM (≈ 19.5 µg/mL) |
| COc1ccc(Cl)cc1C(=O)Nc1cc(Br)ccc1O | 62.5 µM (≈ 22.3 µg/mL) |

System: Mycobacterium avium
Assay: Antimycobacterial activity against isoniazid resistance Mycobacterium avium 330/88 after 21 days by micromethod
Type: functional
Conditions: 330/88, 504 h
Procedure, shortened: as §1

| Structure (SMILES) | MIC |
| --- | --- |
| COc1ccc(Cl)cc1C(=O)Nc1cc(Cl)c(Cl)cc1O | 125 µM (≈ 43.3 µg/mL) |
| COc1ccc(Cl)cc1C(=O)Nc1cc(C(F)(F)F)ccc1O | 125 µM (≈ 43.2 µg/mL) |
| COc1cc(Cl)ccc1C(=S)Nc1cc(Cl)c(Cl)cc1O | 62.5 µM (≈ 22.7 µg/mL) |
| COc1ccc(Cl)cc1C(=O)Nc1ccc(Br)cc1O | 500 µM (≈ 178 µg/mL) |
| COc1cc(Cl)ccc1C(=O)Nc1ccc(Cl)cc1O | 125 µM (≈ 39 µg/mL) |
| COc1ccc(Cl)cc1C(=O)Nc1cc(Br)ccc1O | 62.5 µM (≈ 22.3 µg/mL) |

System: Mycobacterium kansasii
Assay: Antimycobacterial activity against Mycobacterium kansasii 6509/96 clinical isolate after 7 days by micromethod
Type: functional
Conditions: 6509/96, 168 h
Procedure, shortened: as §1

| Structure (SMILES) | MIC |
| --- | --- |
| COc1ccc(Cl)cc1C(=O)Nc1cc(Cl)c(Cl)cc1O | 125 µM (≈ 43.3 µg/mL) |
| COc1ccc(Cl)cc1C(=O)Nc1cc(C(F)(F)F)ccc1O | 62.5 µM (≈ 21.6 µg/mL) |
| COc1cc(Cl)ccc1C(=S)Nc1cc(Cl)c(Cl)cc1O | 16 µM (≈ 5.8 µg/mL) |
| COc1ccc(Cl)cc1C(=O)Nc1ccc(Br)cc1O | 250 µM (≈ 89.2 µg/mL) |
| COc1cc(Cl)ccc1C(=O)Nc1ccc(Cl)cc1O | 16 µM (≈ 4.99 µg/mL) |
| COc1ccc(Cl)cc1C(=O)Nc1cc(Br)ccc1O | 4 µM (≈ 1.43 µg/mL) |

System: Mycobacterium kansasii
Assay: Antimycobacterial activity against isoniazid resistance Mycobacterium kansasii 225/80 after 7 days by micromethod
Type: functional
Conditions: 225/80, 168 h

| Structure (SMILES) | MIC |
| --- | --- |
| COc1ccc(Cl)cc1C(=O)Nc1cc(Cl)c(Cl)cc1O | 125 µM (≈ 43.3 µg/mL) |
| COc1ccc(Cl)cc1C(=O)Nc1cc(C(F)(F)F)ccc1O | 32 µM (≈ 11.1 µg/mL) |
| COc1cc(Cl)ccc1C(=S)Nc1cc(Cl)c(Cl)cc1O | 16 µM (≈ 5.8 µg/mL) |
| COc1ccc(Cl)cc1C(=O)Nc1ccc(Br)cc1O | 500 µM (≈ 178 µg/mL) |
| COc1cc(Cl)ccc1C(=O)Nc1ccc(Cl)cc1O | 62.5 µM (≈ 19.5 µg/mL) |
| COc1ccc(Cl)cc1C(=O)Nc1cc(Br)ccc1O | 4 µM (≈ 1.43 µg/mL) |

System: Mycobacterium kansasii
Assay: Antimycobacterial activity against isoniazid resistance Mycobacterium kansasii 225/80 after 14 days by micromethod
Type: functional
Conditions: 225/80, 336 h

| Structure (SMILES) | MIC |
| --- | --- |
| COc1ccc(Cl)cc1C(=O)Nc1cc(Cl)c(Cl)cc1O | 125 µM (≈ 43.3 µg/mL) |
| COc1ccc(Cl)cc1C(=O)Nc1cc(C(F)(F)F)ccc1O | 62.5 µM (≈ 21.6 µg/mL) |
| COc1cc(Cl)ccc1C(=S)Nc1cc(Cl)c(Cl)cc1O | 32 µM (≈ 11.6 µg/mL) |
| COc1ccc(Cl)cc1C(=O)Nc1ccc(Br)cc1O | 500 µM (≈ 178 µg/mL) |
| COc1cc(Cl)ccc1C(=O)Nc1ccc(Cl)cc1O | 62.5 µM (≈ 19.5 µg/mL) |
| COc1ccc(Cl)cc1C(=O)Nc1cc(Br)ccc1O | 8 µM (≈ 2.85 µg/mL) |

System: Mycobacterium kansasii
Assay: Antimycobacterial activity against isoniazid resistance Mycobacterium kansasii 225/80 after 21 days by micromethod
Type: functional
Conditions: 225/80, 504 h

| Structure (SMILES) | MIC |
| --- | --- |
| COc1ccc(Cl)cc1C(=O)Nc1cc(Cl)c(Cl)cc1O | 125 µM (≈ 43.3 µg/mL) |
| COc1ccc(Cl)cc1C(=O)Nc1cc(C(F)(F)F)ccc1O | 62.5 µM (≈ 21.6 µg/mL) |
| COc1cc(Cl)ccc1C(=S)Nc1cc(Cl)c(Cl)cc1O | 62.5 µM (≈ 22.7 µg/mL) |
| COc1ccc(Cl)cc1C(=O)Nc1ccc(Br)cc1O | 500 µM (≈ 178 µg/mL) |
| COc1cc(Cl)ccc1C(=O)Nc1ccc(Cl)cc1O | 125 µM (≈ 39 µg/mL) |
| COc1ccc(Cl)cc1C(=O)Nc1cc(Br)ccc1O | 8 µM (≈ 2.85 µg/mL) |

System: Mycobacterium kansasii
Assay: Antimycobacterial activity against Mycobacterium kansasii 6509/96 clinical isolate after 14 days by micromethod
Type: functional
Conditions: 6509/96, 336 h
Procedure, shortened: as §1

| Structure (SMILES) | MIC |
| --- | --- |
| COc1ccc(Cl)cc1C(=O)Nc1cc(Cl)c(Cl)cc1O | 125 µM (≈ 43.3 µg/mL) |
| COc1ccc(Cl)cc1C(=O)Nc1cc(C(F)(F)F)ccc1O | 125 µM (≈ 43.2 µg/mL) |
| COc1cc(Cl)ccc1C(=S)Nc1cc(Cl)c(Cl)cc1O | 32 µM (≈ 11.6 µg/mL) |
| COc1ccc(Cl)cc1C(=O)Nc1ccc(Br)cc1O | 250 µM (≈ 89.2 µg/mL) |
| COc1cc(Cl)ccc1C(=O)Nc1ccc(Cl)cc1O | 62.5 µM (≈ 19.5 µg/mL) |
| COc1ccc(Cl)cc1C(=O)Nc1cc(Br)ccc1O | 8 µM (≈ 2.85 µg/mL) |

System: Mycobacterium kansasii
Assay: Antimycobacterial activity against Mycobacterium kansasii 6509/96 clinical isolate after 21 days by micromethod
Type: functional
Conditions: 6509/96, 504 h
Procedure, shortened: as §1

| Structure (SMILES) | MIC |
| --- | --- |
| COc1ccc(Cl)cc1C(=O)Nc1cc(Cl)c(Cl)cc1O | 125 µM (≈ 43.3 µg/mL) |
| COc1ccc(Cl)cc1C(=O)Nc1cc(C(F)(F)F)ccc1O | 125 µM (≈ 43.2 µg/mL) |
| COc1cc(Cl)ccc1C(=S)Nc1cc(Cl)c(Cl)cc1O | 62.5 µM (≈ 22.7 µg/mL) |
| COc1ccc(Cl)cc1C(=O)Nc1ccc(Br)cc1O | 250 µM (≈ 89.2 µg/mL) |
| COc1cc(Cl)ccc1C(=O)Nc1ccc(Cl)cc1O | 62.5 µM (≈ 19.5 µg/mL) |
| COc1ccc(Cl)cc1C(=O)Nc1cc(Br)ccc1O | 8 µM (≈ 2.85 µg/mL) |

Target: T1, Isocitrate lyase (Mycobacterium tuberculosis) (UniProt P9WKK7)
T1 sequence (whole entry): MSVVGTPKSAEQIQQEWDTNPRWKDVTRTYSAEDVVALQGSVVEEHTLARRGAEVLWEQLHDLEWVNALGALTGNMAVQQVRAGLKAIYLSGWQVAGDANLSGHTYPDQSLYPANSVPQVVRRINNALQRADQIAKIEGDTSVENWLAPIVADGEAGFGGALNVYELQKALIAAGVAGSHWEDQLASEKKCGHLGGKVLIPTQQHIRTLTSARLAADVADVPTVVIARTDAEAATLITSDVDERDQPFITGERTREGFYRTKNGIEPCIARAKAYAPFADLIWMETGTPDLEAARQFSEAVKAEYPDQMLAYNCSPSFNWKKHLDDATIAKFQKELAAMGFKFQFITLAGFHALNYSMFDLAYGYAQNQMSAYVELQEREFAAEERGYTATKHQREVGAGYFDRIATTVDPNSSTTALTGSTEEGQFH
Assay: Inhibition of Mycobacterium tuberculosis H37Rv isocitrate lyase expressed in Escherichia coli HB101 at 10 umol/L
Conditions: not given
Procedure, shortened: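 Isocitrate lyase assayed per Dixon–Kornberg in 96-well format. Buffer: 50 mmol/L KH2PO4, 4 mmol/L MgCl2, 4 mmol/L phenylhydrazine, 12 mmol/L cysteine, pH 7.0. Glyoxylate phenylhydrazone read at 324 nm. Compounds added in DMSO, with DMSO-alone inhibition subtracted.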

| Structure (SMILES) | inhibition |
| --- | --- |
| COc1ccc(Cl)cc1C(=O)Nc1cc(Cl)c(Cl)cc1O | 7% |
| COc1ccc(Cl)cc1C(=O)Nc1cc(C(F)(F)F)ccc1O | 0% |
| COc1cc(Cl)ccc1C(=S)Nc1cc(Cl)c(Cl)cc1O | 0% |
| COc1ccc(Cl)cc1C(=O)Nc1ccc(Br)cc1O | 0% |
| COc1cc(Cl)ccc1C(=O)Nc1ccc(Cl)cc1O | 4% |
| COc1ccc(Cl)cc1C(=O)Nc1cc(Br)ccc1O | 0% |

System: HepG2
Assay: Cytotoxicity against human HepG2 cells after 24 hrs by CellTiter-96 cell viability assay
Type: functional, cell-based
Conditions: HepG2, 24 h
Procedure, shortened: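 Hep G2 human hepatic cells (passage 12), 10,000 per well, grown 24 h at 37 °C, 5% CO2 in MEM with 1% glutamine, 10% FBS and 1% nonessential amino acids. Compounds in DMSO at eight increasing concentrations, quadruplicate, 24 h at 37 °C. Kit reagent added, 1.5 h at 37 °C, absorbance 490 nm. IC50 is the concentration reducing viability to 50% of control.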

| Structure (SMILES) | IC50 |
| --- | --- |
| COc1ccc(Cl)cc1C(=O)Nc1cc(Cl)c(Cl)cc1O | 2.98 µM |
| COc1ccc(Cl)cc1C(=O)Nc1cc(C(F)(F)F)ccc1O | 15.4 µM |
| COc1cc(Cl)ccc1C(=S)Nc1cc(Cl)c(Cl)cc1O | 3.16 µM |
| COc1ccc(Cl)cc1C(=O)Nc1ccc(Br)cc1O | 7.98 µM |
| COc1cc(Cl)ccc1C(=O)Nc1ccc(Cl)cc1O | 7.34 µM |
| COc1ccc(Cl)cc1C(=O)Nc1cc(Br)ccc1O | 4.09 µM |

System: not listed separately
Assay: Selectivity index, ratio of IC50 for human HepG2 cells to MIC for Mycobacterium tuberculosis 331/88 after 14 days
Type: functional
Conditions: not given
Procedure, shortened: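 Cytotoxicity in Hep G2 cells (passage 12), 10,000 cells/well, in MEM with 10% FBS, 1% glutamine and 1% nonessential amino acids. Cells preincubated 24 h, 37 °C, 5% CO2. Compounds in DMSO at eight concentrations in quadruplicate, 24 h. MTS-type reagent added for 1.5 h, A490 read, IC50 taken at 50% viability. SI = this IC50 over the 14-day M. tuberculosis MIC.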

| Structure (SMILES) | Selectivity Index |
| --- | --- |
| COc1ccc(Cl)cc1C(=O)Nc1cc(Cl)c(Cl)cc1O | 0.02 |
| COc1ccc(Cl)cc1C(=O)Nc1cc(C(F)(F)F)ccc1O | 0.06 |
| COc1cc(Cl)ccc1C(=S)Nc1cc(Cl)c(Cl)cc1O | 0.1 |
| COc1ccc(Cl)cc1C(=O)Nc1ccc(Br)cc1O | 2 |
| COc1cc(Cl)ccc1C(=O)Nc1ccc(Cl)cc1O | 0.92 |
| COc1ccc(Cl)cc1C(=O)Nc1cc(Br)ccc1O | 0.51 |
